PMC10443334 (Microbial Biotechnology, 2023)
Blank lines part the entries; values can stand above or below the compound they belong to. Where a SMILES comes first, the peptide text is derived from it. Bridges are numbered along the chain shown (N, C = ends). [ ]: non-standard residue; d: D form. The star is where a group is joined. X1 = CC[C@H](C)CCCCC(=O)*; Dab = NCC[C@H](N)C(=O)O

Assays:
THP-1 cells [1] = assay: LDH release and caspase 1 western blot after OMV stimulation; type: cell-based, human; details: Wed 50 μM pre-treatment for 2 h, OMVs 20 μg protein/mL
Procedure, shortened: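 PMA-differentiated (10 ng/mL, 48 h) THP-1 macrophages were pre-treated with DMSO or 50 μM Wed, then exposed to OMVs (20 μg protein/mL) for 4 h at 37°C, 5% CO2. OMVs came from 8 h LB culture supernatants, filtered, concentrated on 100-kDa filters and pelleted at 150,000 g for 3 h. LDH in media was read by kit as % of 0.1% Triton X-100 lysis; lysates were western blotted with chemiluminescent quantitation.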

BL21/pMCR-1 [2] = assay: Time-killing kinetics; type: cell-based, E. coli; details: 16 μg/mL, 1 × 10^5 CFU/mL, IPTG, 37°C, agar plate dilution count
Procedure, shortened: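 Suspensions of IPTG-induced BL21/pMCR-1 (1 × 10^5 CFU/mL) were sub-cultured into tubes with IPTG, with or without test compound at 4 × MIC, at 37°C. Viable counts were taken by agar plate dilution at fixed time intervals. Data are mean ± SD from three independent experiments.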

BL21/pMCR-1 [3] = assay: Microdilution MIC/MBC; type: cell-based, E. coli; details: MIC ratio BL21/pMCR-1 vs BL21/pEmpty
Procedure, shortened: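 Broth microdilution MIC/MBC followed CLSI. Strains were E. coli BL21 carrying pET28a-mcr-1 or empty pET28a, grown in LB (pH 7.2–7.4) with 50 μg/mL kanamycin. MCR-1 expression was induced with 0.5 mM IPTG at 37°C with shaking at 220 rpm.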

THP-1 cells [4] = assay: NF-κB activation western blot; type: cell-based, human; details: TAK242 1 μM (infection) or 100 nM (LPS) for 1 h
Procedure, shortened: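 THP-1 cells were differentiated with PMA (10 ng/mL, 48 h). For infection, cells got TAK242 1 μM for 1 h, then washed log-phase BL21/pEmpty or BL21/pMCR-1 at MOI 50 in serum-free medium with kanamycin and IPTG for 4 h. For LPS, cells got TAK242 100 nM for 1 h, then purified LPS (1 μg/mL) for 4 h. Cell extracts were western blotted and relative band levels quantified.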

SMILES: COc1cc(O)c2c(c1)oc(=O)c1c3cc(O)c(O)cc3oc21 [Wed, wedelolactone]
- macrophage cell death and caspase-1 processing after OMV stimulation (THP-1 cells [1]): markedly reduced

- increase of MIC against BL21/pMCR-1 compared to BL21/pEmpty (BL21/pMCR-1 [3]): 8 fold
SMILES: CC[C@H](C)CCCCC(=O)N[C@@H](CCN)C(=O)N[C@H](C(=O)N[C@@H](CCN)C(=O)N[C@H]1CCNC(=O)[C@H]([C@@H](C)O)NC(=O)[C@H](CCN)NC(=O)[C@H](CCN)NC(=O)[C@H](CC(C)C)NC(=O)[C@@H](Cc2ccccc2)NC(=O)[C@H](CCN)NC1=O)[C@@H](C)O [polymyxin B, Polymyxin B sulphate] (X1-[Dab]T[Dab][Dab][Dab][dF]L[Dab][Dab]T; lactam 4-C (inferred); N-terminus assumed)
- time to eradicate all bacteria (time-kill kinetics) (BL21/pMCR-1 [2]): 4 h

SMILES: CCOC(=O)C1=CCCC[C@H]1S(=O)(=O)Nc1ccc(F)cc1Cl [TAK242, Resatorvid]
- p-P65 and p-IκB after infection or LPS stimulation (THP-1 cells [4]): inhibited
